In ChEMBL document CHEMBL3044983, “Antifungal activity and biotransformation of diisophorone by Botrytis cinerea” (J Agric Food Chem, 2005):
Calls of active or inactive are those of the source. No cut-off for these calls is given here.

Assays:
Botrytis cinerea [1] = assay: Antifungal activity against Botryotinia fuckeliana UCA992 assessed as inhibition of radial mycelial growth up to 200 ppm for 5 days by poisoned food technique; assay type: functional
In short: (§1)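 Radial growth on glucose-malt-peptone-agar (pH 6.5-7.0). Test compound was added in ethanol to final 50-200 mg/L, and ethanol was equal in control and treated plates. A 1.5 cm mycelial disk from an actively growing culture was placed at the plate centre, and radial growth was followed over 8 days. Percent inhibition was taken from colony diameters relative to the negative control, as the mean of triplicates.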

Botrytis cinerea [2] = assay: Antifungal activity against Botryotinia fuckeliana UCA992 assessed as inhibition of radial mycelial growth up to 100 ppm for 5 days by poisoned food technique; assay type: functional, organism-based; in short: as §1
Botrytis cinerea [3] = assay: Antifungal activity against Botryotinia fuckeliana 2100 assessed as inhibition of radial mycelial growth for 5 days by poisoned food technique; assay type: functional, organism-based
Botrytis cinerea [4] = assay: Antifungal activity against Botryotinia fuckeliana UCA992 assessed as inhibition of radial mycelial growth up to 150 ppm for 5 days by poisoned food technique; assay type: functional; in short: as §1
Botrytis cinerea [5] = assay: Antifungal activity against Botryotinia fuckeliana UCA992 assessed as inhibition of radial mycelial growth for 5 days by poisoned food technique; assay type: functional, organism-based
Botrytis cinerea [6] = assay: Antifungal activity against Botryotinia fuckeliana UCA992 assessed as inhibition of radial mycelial growth up to 50 ppm for 5 days by poisoned food technique; assay type: functional
Botrytis cinerea [7] = assay: Antifungal activity against Botryotinia fuckeliana 2100 assessed as inhibition of radial mycelial growth at 50 ppm for 5 days by poisoned food technique; assay type: functional; settings: Botrytis cinerea, 2100, 120 h; in short: as §1

| SMILES | inhibition (Botrytis cinerea [1]) | inhibition (Botrytis cinerea [2]) | inhibition (INH) (Botrytis cinerea [1]) | IC50 (Botrytis cinerea [3]) | inhibition (INH) (Botrytis cinerea [4]) | IC50 (Botrytis cinerea [5]) | inhibition (INH) (Botrytis cinerea [6]) | inhibition at 50 ppm (Botrytis cinerea [7]) |
| --- | --- | --- | --- | --- | --- | --- | --- | --- |
| CC1(C)C[C@@]2(C)CC3=C(C(=O)CC(C)(C)[C@@H]3O)[C@@](O)(C1)C2 | inactive | inactive |  |  |  |  |  |  |
| CC1(C)C[C@@]2(C)CC3=C(C(=O)CC(C)(C)[C@H]3O)[C@@](O)(C1)C2 | inactive | inactive |  |  |  |  |  |  |
| CC1(C)CC(=O)C2=C(C1)C[C@]1(C)CC(C)(C)C[C@@]2(O)C1 [DIISOPHORONE] |  | inactive | 92% | 70 ppm | 76% | 89 ppm | 6% | 69% |
| CC1(C)CC(=O)C2=C(C1)[C@@H](O)[C@]1(C)CC(C)(C)C[C@@]2(O)C1 | inactive | inactive |  |  |  |  |  |  |
| CC1(C)C[C@@]2(O)C[C@@](C)(C1)[C@H](O)C1=C2C(=O)C[C@@](C)(CO)C1 | inactive | inactive |  |  |  |  |  |  |
